In ChEMBL document CHEMBL1155876 (J Med Chem, 2008):

Tests used:
[1] = target: T1, Aurora kinase A (Homo sapiens, UniProt O14965); assay: Inhibition of Aurora A
T1 sequence (O14965 whole entry): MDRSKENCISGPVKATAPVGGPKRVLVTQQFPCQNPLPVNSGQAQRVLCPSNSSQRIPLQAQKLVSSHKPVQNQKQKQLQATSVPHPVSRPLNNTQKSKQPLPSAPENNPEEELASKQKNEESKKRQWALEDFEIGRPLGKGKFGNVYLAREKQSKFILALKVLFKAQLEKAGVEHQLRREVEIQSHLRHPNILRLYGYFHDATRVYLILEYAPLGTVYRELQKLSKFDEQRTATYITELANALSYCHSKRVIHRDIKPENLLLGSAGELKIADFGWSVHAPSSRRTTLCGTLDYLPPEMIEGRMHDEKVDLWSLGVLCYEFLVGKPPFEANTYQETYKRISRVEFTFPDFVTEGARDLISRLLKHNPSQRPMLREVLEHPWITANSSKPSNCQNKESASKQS

[2] = tested on: HT-29; assay: Antiproliferative activity against human HT29 cells; format: functional, cell-based
In short: (§1)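 HCT116, HT29 or MCF7 cells were seeded on day 0 in 1:1 Ham's F12/DMEM-high glucose with 10% FBS and 2 mM L-glutamine, then kept overnight at 37 °C in 5% CO2. On day 1, inhibitor in DMSO, diluted 20-fold in serum- and glutamine-free medium, was added. Viability was read on day 4 as total ATP by CellTiter-Glo luminescence.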

[3] = target: T2, Aurora kinase B (Homo sapiens, UniProt Q96GD4); assay: Inhibition of Aurora B
[4] = tested on: MCF7; assay: Antiproliferative activity against human MCF7 cells; format: functional, cell-based; in short: as §1
[5] = Cmax in CD1 mouse at 30 mg/kg, po; format: ADME, organism-based; design: dose 30 mg/kg, route oral; conditions: in vivo
[6] = AUClast in CD1 mouse at 30 mg/kg, po; format: ADME, organism-based; design: time 0 - last, dose 30 mg/kg, route oral; conditions: plasma
[7] = target: Cyclin-dependent kinase 2 (Homo sapiens, UniProt P24941); assay: Inhibition of CDK2/CyclinA
[8] = tested on: Mus musculus; assay: Toxicity in athymic mouse xenografted with human HCT116 cells assessed as loss of body weight at 10 mg/kg, po qd; format: organism-based, HCT-116; design: dose 10 mg/kg, route oral; conditions: in vivo
In short: (§2)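 Female athymic nude mice, 5 × 10^6 HCT-116 cells injected subcutaneously in the right flank. At a mean tumor volume of ~150 mm3, mice were randomized to groups (N = 10). Oral QD dosing at 0, 1, 2.5, 5 or 10 mg/kg as a suspension in 20% HP-β-cyclodextrin (100 µL). Three mice per group were taken for PD after 2 days; the rest were dosed for 21 days. Body weight was followed, with euthanasia at 20% weight loss.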

[9] = Oral bioavailability in Sprague-Dawley rat 5 mg/kg; format: ADME, organism-based; conditions: in vivo
In short: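 Male Sprague-Dawley rats, three per route. Oral dose 5 mg/kg as a solution in 80% PEG; iv dose 1 mg/kg, also as an 80% PEG solution. PK parameters calculated from averaged serum levels (N = 3).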

[10] = Clearance in CD1 mouse 1 mg/kg, iv; format: ADME, organism-based; design: dose 1 mg/kg, route intravenous; conditions: in vivo
In short: (§3)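 A single 1 mg/kg iv dose was given. Vehicles: CD-1 mice (female, 3 per time point), 5% DMSO/5% Cremophor; SD rats (male, 3 per route), 80% PEG; beagles (male, 3 per route), 60% PEG. PK parameters were calculated from averaged serum levels (N = 3).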

[11] = tested on: Mus musculus; assay: Toxicity in athymic mouse xenografted with human HCT116 cells assessed as gastrointestinal hypocellularity at 10 mg/kg, po qd; conditions: in vivo
[12] = target: T1, Aurora kinase A; assay: Inhibition of Aurora A in human HCT cells assessed as loss of autophosphorylation of Aurora A; format: cell-based
[13] = tested on: Mus musculus; assay: Toxicity in athymic mouse xenografted with human HCT116 cells assessed as bone marrow depletion at 10 mg/kg, po qd; format: organism-based, HCT-116; design: dose 10 mg/kg, route oral; conditions: in vivo; in short: as §2
[14] = target: T2, Aurora kinase B; assay: Inhibition of Aurora B assessed as loss of phospho histone H3 in human […] cells; format: cell-based
[15] = Clearance in Beagle dog 1 mg/kg, iv; format: ADME, organism-based, Canis lupus familiaris; design: dose 1 mg/kg, route intravenous; conditions: in vivo; in short: as §3
[16] = target: Glycogen synthase kinase-3 beta (Homo sapiens, UniProt P49841); assay: Inhibition of GSK3-beta
[17] = target: T2, Aurora kinase B; assay: Inhibition of Aurora B assessed as loss of phospho histone H3 in human HCT cells; format: cell-based
[18] = Oral bioavailability in Beagle dog 5 mg/kg; format: ADME, organism-based, Canis lupus familiaris; conditions: in vivo
In short: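 Three male beagles per route. Oral dose 5 mg/kg given as a solution in 80% PEG; iv comparator 1 mg/kg delivered in 60% PEG. Mean serum concentrations (N = 3) used to derive PK parameters.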

[19] = target: Receptor-type tyrosine-protein kinase FLT3 (Homo sapiens, UniProt P36888); assay: Inhibition of Flt3
[20] = Clearance in Sprague-Dawley rat 1 mg/kg, iv; format: ADME, organism-based; design: dose 1 mg/kg, route intravenous; conditions: in vivo; in short: as §3
[21] = target: Proto-oncogene tyrosine-protein kinase Src (Homo sapiens, UniProt P12931); assay: Inhibition of Src
[22] = target: Serine/threonine-protein kinase Chk1 (Homo sapiens, UniProt O14757); assay: Inhibition of Chk1
[23] = target: Vascular endothelial growth factor receptor 2 (Homo sapiens, UniProt P35968); assay: Inhibition of KDR
[24] = tested on: Mus musculus; assay: Oral bioavailability in CD1 mouse 5 mg/kg; format: ADME, organism-based; conditions: in vivo
In short: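 Female CD-1 mice, three per time point. Oral dose 5 mg/kg as a solution in 80% polyethylene glycol; iv reference dose 1 mg/kg as a solution in 5% DMSO, 5% Cremophor. PK parameters calculated from mean serum levels (N = 3).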

[25] = tested on: HCT-116; assay: Antiproliferative activity against human HCT116 cells

T2 sequence (Q96GD4 whole entry): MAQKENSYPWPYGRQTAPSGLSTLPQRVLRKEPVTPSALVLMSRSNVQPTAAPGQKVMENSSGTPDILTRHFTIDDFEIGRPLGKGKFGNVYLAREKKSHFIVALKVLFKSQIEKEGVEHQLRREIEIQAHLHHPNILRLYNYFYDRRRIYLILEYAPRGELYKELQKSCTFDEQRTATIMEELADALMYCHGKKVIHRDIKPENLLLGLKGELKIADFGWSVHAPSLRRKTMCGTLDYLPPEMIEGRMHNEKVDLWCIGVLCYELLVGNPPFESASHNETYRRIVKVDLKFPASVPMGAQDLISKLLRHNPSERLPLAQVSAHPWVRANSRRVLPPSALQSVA
Sequence of Glycogen synthase kinase-3 beta (P49841 whole entry): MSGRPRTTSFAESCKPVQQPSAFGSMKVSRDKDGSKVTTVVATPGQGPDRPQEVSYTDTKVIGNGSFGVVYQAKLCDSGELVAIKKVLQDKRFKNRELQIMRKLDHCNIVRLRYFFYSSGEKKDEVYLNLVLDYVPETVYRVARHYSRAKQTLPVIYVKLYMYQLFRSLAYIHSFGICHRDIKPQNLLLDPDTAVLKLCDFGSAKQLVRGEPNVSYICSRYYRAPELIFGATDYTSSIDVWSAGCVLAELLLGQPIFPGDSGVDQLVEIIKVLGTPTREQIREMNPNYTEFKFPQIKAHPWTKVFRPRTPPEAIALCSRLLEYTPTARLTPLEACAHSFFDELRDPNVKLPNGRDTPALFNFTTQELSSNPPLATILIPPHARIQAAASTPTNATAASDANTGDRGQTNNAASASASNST
Sequence of Proto-oncogene tyrosine-protein kinase Src (P12931 2-536 limits assumed): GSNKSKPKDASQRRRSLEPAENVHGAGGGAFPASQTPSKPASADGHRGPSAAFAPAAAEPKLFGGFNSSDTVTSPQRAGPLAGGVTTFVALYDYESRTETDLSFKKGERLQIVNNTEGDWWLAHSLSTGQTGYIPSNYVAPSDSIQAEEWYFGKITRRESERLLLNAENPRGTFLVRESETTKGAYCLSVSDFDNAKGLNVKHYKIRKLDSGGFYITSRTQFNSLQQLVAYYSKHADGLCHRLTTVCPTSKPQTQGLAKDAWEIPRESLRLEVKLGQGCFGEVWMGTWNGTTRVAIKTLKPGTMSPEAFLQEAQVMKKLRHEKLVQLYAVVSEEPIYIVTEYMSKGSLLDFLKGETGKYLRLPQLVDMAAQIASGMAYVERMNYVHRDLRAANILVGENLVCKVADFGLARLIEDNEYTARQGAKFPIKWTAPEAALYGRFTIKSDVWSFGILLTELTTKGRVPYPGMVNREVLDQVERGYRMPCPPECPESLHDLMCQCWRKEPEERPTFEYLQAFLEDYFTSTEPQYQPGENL
Sequence of Receptor-type tyrosine-protein kinase FLT3 (P36888 whole entry): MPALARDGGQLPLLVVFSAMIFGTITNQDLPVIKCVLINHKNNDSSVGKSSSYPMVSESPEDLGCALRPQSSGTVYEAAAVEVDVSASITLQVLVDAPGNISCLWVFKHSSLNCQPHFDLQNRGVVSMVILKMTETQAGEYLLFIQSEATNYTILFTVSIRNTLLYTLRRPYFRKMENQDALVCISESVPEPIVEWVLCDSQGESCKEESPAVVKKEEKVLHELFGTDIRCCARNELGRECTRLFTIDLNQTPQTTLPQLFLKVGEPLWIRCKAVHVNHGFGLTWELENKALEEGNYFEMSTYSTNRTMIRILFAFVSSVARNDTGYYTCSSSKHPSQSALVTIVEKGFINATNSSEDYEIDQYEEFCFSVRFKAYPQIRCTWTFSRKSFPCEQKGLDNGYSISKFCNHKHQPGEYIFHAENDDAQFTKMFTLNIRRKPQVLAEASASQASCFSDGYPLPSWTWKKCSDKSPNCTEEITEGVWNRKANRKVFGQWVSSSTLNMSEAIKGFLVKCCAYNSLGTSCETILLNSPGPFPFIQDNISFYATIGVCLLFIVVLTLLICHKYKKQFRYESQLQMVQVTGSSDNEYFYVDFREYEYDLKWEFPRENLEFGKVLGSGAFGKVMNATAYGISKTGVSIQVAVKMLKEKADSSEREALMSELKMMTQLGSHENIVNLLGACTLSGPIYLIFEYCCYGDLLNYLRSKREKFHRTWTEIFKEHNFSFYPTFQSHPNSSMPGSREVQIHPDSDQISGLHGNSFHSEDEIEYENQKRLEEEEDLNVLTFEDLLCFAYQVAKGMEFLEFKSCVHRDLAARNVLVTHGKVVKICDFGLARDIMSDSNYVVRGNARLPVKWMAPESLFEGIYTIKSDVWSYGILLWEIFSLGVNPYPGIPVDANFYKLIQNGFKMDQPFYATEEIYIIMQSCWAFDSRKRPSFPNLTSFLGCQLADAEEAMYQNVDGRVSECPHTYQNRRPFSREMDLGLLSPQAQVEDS
Sequence of Serine/threonine-protein kinase Chk1 (O14757 whole entry): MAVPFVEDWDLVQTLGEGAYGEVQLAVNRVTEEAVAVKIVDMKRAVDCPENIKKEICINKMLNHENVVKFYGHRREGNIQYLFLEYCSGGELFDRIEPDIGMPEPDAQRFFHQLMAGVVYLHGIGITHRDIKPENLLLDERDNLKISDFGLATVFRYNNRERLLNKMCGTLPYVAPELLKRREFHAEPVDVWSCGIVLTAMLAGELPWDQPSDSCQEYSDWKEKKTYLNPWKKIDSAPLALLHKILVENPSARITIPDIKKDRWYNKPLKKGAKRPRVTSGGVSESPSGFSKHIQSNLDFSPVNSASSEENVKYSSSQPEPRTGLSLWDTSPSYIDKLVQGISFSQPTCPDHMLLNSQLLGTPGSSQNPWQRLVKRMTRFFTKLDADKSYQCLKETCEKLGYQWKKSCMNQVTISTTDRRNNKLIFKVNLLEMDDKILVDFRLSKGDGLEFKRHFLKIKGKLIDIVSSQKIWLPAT
Sequence of Vascular endothelial growth factor receptor 2 (P35968 whole entry): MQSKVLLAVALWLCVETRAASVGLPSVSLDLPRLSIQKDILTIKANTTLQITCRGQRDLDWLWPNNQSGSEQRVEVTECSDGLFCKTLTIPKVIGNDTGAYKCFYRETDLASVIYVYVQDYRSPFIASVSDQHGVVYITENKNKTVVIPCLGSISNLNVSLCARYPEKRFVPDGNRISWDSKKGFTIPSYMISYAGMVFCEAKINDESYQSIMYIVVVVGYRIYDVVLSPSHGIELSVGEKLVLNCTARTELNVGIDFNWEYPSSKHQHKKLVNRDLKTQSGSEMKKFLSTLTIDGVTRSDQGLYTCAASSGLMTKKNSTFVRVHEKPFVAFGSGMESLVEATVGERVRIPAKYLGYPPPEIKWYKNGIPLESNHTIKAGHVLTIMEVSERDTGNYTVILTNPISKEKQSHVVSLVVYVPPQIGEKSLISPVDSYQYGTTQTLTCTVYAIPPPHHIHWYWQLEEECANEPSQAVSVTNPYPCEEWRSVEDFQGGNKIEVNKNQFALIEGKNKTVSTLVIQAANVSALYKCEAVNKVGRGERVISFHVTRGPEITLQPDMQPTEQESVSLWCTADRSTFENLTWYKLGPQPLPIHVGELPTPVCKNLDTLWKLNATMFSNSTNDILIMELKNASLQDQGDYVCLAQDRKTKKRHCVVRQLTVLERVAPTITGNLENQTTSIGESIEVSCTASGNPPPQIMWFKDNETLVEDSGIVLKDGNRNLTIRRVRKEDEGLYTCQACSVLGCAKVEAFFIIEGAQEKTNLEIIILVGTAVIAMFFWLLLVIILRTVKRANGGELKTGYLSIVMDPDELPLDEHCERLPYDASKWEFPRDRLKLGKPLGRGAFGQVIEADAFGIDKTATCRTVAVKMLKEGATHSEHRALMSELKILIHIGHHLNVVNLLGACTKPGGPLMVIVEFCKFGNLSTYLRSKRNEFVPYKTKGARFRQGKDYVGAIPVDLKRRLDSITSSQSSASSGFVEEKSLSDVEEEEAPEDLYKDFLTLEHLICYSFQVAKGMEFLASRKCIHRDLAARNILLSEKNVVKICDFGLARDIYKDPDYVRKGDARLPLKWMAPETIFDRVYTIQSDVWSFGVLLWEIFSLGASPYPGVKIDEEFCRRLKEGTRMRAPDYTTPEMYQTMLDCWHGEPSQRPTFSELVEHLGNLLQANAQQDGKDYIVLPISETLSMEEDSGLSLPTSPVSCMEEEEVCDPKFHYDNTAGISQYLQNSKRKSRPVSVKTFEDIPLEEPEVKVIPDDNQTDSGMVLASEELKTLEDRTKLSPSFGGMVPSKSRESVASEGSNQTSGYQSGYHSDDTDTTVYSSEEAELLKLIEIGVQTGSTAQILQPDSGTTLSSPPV

Row | IC50 [1] [nM] | IC50 [2] [nM] | IC50 [3] [nM] | IC50 [4] [nM] | SMILES | other results
1 | 110 |  |  |  | c1ccc2c3c([nH]c2c1)-c1n[nH]c(C2CC2)c1CC3 | 
2 | 5700 |  |  |  | CCOC(=O)c1[nH]nc2c1CCc1c-2[nH]c2ccccc12 | 
3 | 51 | > 20000 | 220 | 4500 | Cc1[nH]nc2c1CCc1c-2[nH]c2ccccc12 | 
4 | 1100 |  | 510 |  | Cc1cc(-c2cc3ccccc3[nH]2)n[nH]1 | 
5 | 870 | > 20000 | 880 | > 20000 | Cc1[nH]nc2c1Cc1c-2[nH]c2ccccc12 | 
6 | 69 |  | 130 |  | CCN1C(=O)C(C)(C)c2cc3nc(-c4cc(C)[nH]n4)[nH]c3cc21 | Cmax [5]: 51 µM; AUC(0-t) [6]: 180 µM·h
7 | 300 |  |  |  | c1ccc2c3c([nH]c2c1)-c1n[nH]cc1CC3 | 
8 | 2 | 30 |  | 100 | Cc1[nH]nc2c1CCCc1c-2[nH]c2cc3c(cc12)NC(=O)C3(C)C | 
9 |  |  | 5 |  | CCN1C(=O)C(C)(C)c2cc3[nH]c4c(c3cc21)CCCc1c-4n[nH]c1C | IC50 [7]: 15000 nM; Activity [8]: Toxic; bioavailability [9]: 97%; clearance [10]: 25 mL/min/kg; Activity [11]: Toxic; IC50 [12]: 160 nM; Activity [13]: Toxic; IC50 [14]: 100 nM; clearance [15]: 34 mL/min/kg; IC50 [16]: 7700 nM; IC50 [17]: 310 nM; bioavailability [18]: 56%; IC50 [19]: 2 nM; clearance [20]: 22 mL/min/kg; IC50 [21]: 250 nM; IC50 [22]: 85 nM; IC50 [23]: 12 nM; F [24]: 178%
10 | 180 |  | 150 |  | Cc1cc(-c2nc3cc4c(cc3[nH]2)NC(=O)C4(C)C)n[nH]1 | Cmax [5]: 0.88 µM; AUC(0-t) [6]: 1.5 µM·h
11 |  | 150 |  | 48 | Cc1cc(Nc2cc(N3CCN(C)CC3)nc(Sc3ccc(NC(=O)C4CC4)cc3)n2)n[nH]1 [TOZASERTIB] | IC50 [25]: 53 nM
12 | 340 |  |  |  | OCc1[nH]nc2c1CCc1c-2[nH]c2ccccc12 | 
13 | 72 | 2600 | 86 | 1500 | Cc1[nH]nc2c1CCCc1c-2[nH]c2cc3c(cc12)C(C)(C)C(=O)N3 | 
14 | 42 | 2600 | 22 | 670 | Cc1[nH]nc2c1CCCC1c3ccccc3NC21 (stereo not given) | 
